# Assay results gathered from unrelated publications.
# Protocols differ between the studies behind these lines.
# Target: Lymphokine-activated killer T-cell-originated protein kinase (PBK, Homo sapiens, UniProt Q96KB5)
# Residues used in one study (Q96KB5 1-322): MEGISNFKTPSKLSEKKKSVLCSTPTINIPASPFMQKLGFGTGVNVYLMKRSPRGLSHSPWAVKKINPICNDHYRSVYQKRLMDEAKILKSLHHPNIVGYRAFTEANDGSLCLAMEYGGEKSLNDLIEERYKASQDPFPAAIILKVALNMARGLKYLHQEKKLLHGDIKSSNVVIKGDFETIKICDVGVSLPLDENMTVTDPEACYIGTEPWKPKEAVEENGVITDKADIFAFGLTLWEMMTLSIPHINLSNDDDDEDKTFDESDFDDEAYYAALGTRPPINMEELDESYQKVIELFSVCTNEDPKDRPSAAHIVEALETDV
SMILES,effect on,action,method,concentration,endpoint,result
CCN1CCC2(CC1)NC(=O)c1c(c3ccc(Cl)c(Cl)c3n1C)C2C#N (racemic),thermal stability,,DSF,10 µM,ΔTm,-0.3 °C
N#CCCc1ccc2c(c1)-c1[nH]c3ccc([N+](=O)[O-])cc3c1CC(=O)N2,cell-free assay,,,0.5 µM,remaining signal,95.4%
Cc1sc(C(=O)NC2COC2)cc1-n1cc(NC(=O)Nc2c(F)cccc2Cl)cn1,enzyme activity,inhibitor,,10 µM,remaining activity,88.5%
CC(C)(O)[C@H]1CC[C@H](Nc2ccc3ncc(-c4cccc(C(F)(F)F)c4)n3n2)CC1,enzyme activity,inhibitor,,1 µM,remaining activity,87.2%
O=C(Nc1cnn(-c2csc(C(=O)NC3COC3)c2)c1)Nc1c(F)cccc1Cl,enzyme activity,inhibitor,,5 µM,remaining activity,98.2%
Cn1c2c(Cl)c(Cl)ccc2c2cc(N)[nH]c(=O)c21,thermal stability,,DSF,10 µM,ΔTm,0.6 °C
O=C1Nc2ccc(Cl)cc2C1=Cc1cc(Cl)c(O)c(Cl)c1,cell-free assay,,,0.5 µM,remaining signal,86.1%
CC(C)(C)c1nc(-c2cccc(NS(=O)(=O)c3c(F)cccc3F)c2F)c(-c2ccnc(N)n2)s1,enzyme activity,inhibitor,radiometric,1 µM,remaining activity,99%
CC/C(=N\NC(=O)NCc1cccc(O)c1)c1ccc(O)c(C)c1O,enzyme activity,inhibitor,,0.1 µM,inhibition,-7.3%
Cn1c2c(c3ccccc31)C(C#N)C(C)(C)NC2=O (centres unmarked),thermal stability,,DSF,10 µM,ΔTm,-0.8 °C
CC(C)(C)c1nc2c(s1)c1nc(N)ncc1c1ccc(NS(=O)(=O)c3c(F)cccc3F)c(F)c12,enzyme activity,inhibitor,radiometric,1 µM,remaining activity,92%
